PAFAH1B2 inh – PAFAH1B2 (human) inhibition; P68402; recombinant PAFAH1B2, FP-rhodamine activity probe, fluorescence polarization; inhibition, % at 3.39 µM; 340,000 tested, 1.2% active; AID 492953;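 active = inhibition above the mean of all tested compounds plus 3 SD, cut at about 24% in these data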
HTRA1 inh – inhibitors of human serine peptidase HTRA1 | Q92743 | 340,000 tested, 0.5% active | inhibition, % at 5.96 µM | recombinant HTRA1, FP-rhodamine activity-based probe, fluorescence polarization; in the data active = inhibition above about 36%
PAFAH1B3 FP inh – PAFAH1B3 (human) inhibition; recombinant PAFAH1B3, FP-rhodamine probe, fluorescence polarization; inhibition, % at 3.39 µM; 340,000 tested, 0.28% active; AID 492972;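 active = inhibition above the screen-wide average of all tested compounds plus 3 SD, cut at about 25% in these data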
Target sequence (Q15102 whole entry, looked up): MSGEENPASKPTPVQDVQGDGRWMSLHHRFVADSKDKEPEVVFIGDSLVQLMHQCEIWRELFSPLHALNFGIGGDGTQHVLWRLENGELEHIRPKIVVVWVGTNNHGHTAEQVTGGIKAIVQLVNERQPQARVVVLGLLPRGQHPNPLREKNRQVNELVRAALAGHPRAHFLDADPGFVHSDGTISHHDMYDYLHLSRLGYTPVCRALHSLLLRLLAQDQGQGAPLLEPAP
PAFAH2 FP inh – inhibitors of human PAFAH2. recombinant PAFAH2, FP-rhodamine activity probe, fluorescence polarization. inhibition, % at 3.39 µM. 340,000 tested, 0.99% active. Q99487;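 active = inhibition above the mean over all tested compounds plus 3 SD, cut at about 30% in these data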;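 also: inhibitors block probe labeling of enzyme so polarization drops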
pPAFAH FP inh – inhibitors of human plasma PAF acetylhydrolase (pPAFAH); Q13093; recombinant pPAFAH, FP-rhodamine probe fluorescence polarization; inhibition, % at 3.39 µM; 330,000 tested, 1.5% active; AID 463082;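 active = inhibition above the mean inhibition across the screen plus 3 SD, cut at about 25% in these data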;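 also: inhibitors block binding of the rhodamine activity-based probe so polarization drops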
mABHD4 FP – inhibits mouse alpha/beta hydrolase domain 4. Q8VD66. purified mABHD4, FP-Rh probe fluorescence polarization. inhibition, % at 8.92 µM. 370,000 tested, 0.54% active;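 active = inhibition exceeding the mean over every tested compound plus 3 SD, cut at about 30% in these data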
Target sequence (Q8VD66 whole entry, looked up, the tested form may be a part): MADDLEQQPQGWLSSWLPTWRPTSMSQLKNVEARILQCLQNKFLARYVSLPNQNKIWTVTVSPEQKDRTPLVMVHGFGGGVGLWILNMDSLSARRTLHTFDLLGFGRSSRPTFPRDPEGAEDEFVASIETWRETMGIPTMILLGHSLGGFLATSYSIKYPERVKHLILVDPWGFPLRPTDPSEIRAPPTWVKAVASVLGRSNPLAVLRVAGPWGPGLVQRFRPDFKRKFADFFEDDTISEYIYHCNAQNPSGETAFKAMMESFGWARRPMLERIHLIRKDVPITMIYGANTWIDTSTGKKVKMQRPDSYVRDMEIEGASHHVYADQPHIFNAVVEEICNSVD
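System: mouse ABHD4 enzyme, wild type / Medium: HEPES pH 7.0, NaCl, Pluronic buffer / Reagent: FP-Rh activity-based fluorescent probe / Control set: S159A mutant high control, sample median low control / Detection: fluorescence polarization with parallel and perpendicular emission, 525/598 nm / Schedule: 45 min + 60 min at 25 °C / Compound dosing: 8.92 µM, single dose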
Each line names hits and unclear results; the compound was inactive in the other large screens. A selection: hits, their analogues and other compounds. The true share with any hit is near 2.8%.

O=S(=O)(c1ccc(Cl)cc1)N1CCCC1c1nc2ccccc2s1 (configuration not stated)	pPAFAH FP inh 30.3
CCC(C)c1ccc(C(C)NC(=S)NCc2ccc(F)cc2)cc1 (configuration not stated)	PAFAH1B2 inh 24
Cc1cccnc1NC(=O)c1cccc(S(=O)(=O)N2CCCc3ccccc32)c1	PAFAH1B2 inh 28.8
CC1=CC(=O)c2c(O)ccc(O)c2C1=O	pPAFAH FP inh 70 (no result: PAFAH1B2 inh, HTRA1 inh, PAFAH1B3 FP inh, PAFAH2 FP inh, mABHD4 FP)
CCOC(=O)[C@]12CCCC=C1N(Cc1ccc(OC)cc1)C(=O)[C@@H]2CC(=O)N1CCC(c2ccccc2)CC1	none (no result: PAFAH1B2 inh, HTRA1 inh, PAFAH1B3 FP inh, PAFAH2 FP inh, pPAFAH FP inh)
Cc1nc(S/C(=C/c2ccc(-c3ccc(C(=O)O)cc3)o2)C(=O)O)n[nH]1	pPAFAH FP inh 33
O=S(=O)(c1ccc(Cl)cc1)N1CCN(c2ccc(N3CCOCC3)nn2)CC1	PAFAH1B2 inh 26
O=S(=O)(NCc1cn(Cc2ccccc2)nn1)c1ccccc1Br	none (no result: PAFAH1B2 inh, HTRA1 inh, PAFAH1B3 FP inh, PAFAH2 FP inh, pPAFAH FP inh)
CCCN1CC(=O)N2[C@H](C[C@@]3(n4ccc5ccccc54)c4ccccc4N(S(=O)(=O)c4ccccc4)[C@@H]23)C1=O	none (no result: PAFAH1B2 inh, HTRA1 inh, PAFAH1B3 FP inh, PAFAH2 FP inh, pPAFAH FP inh)
COc1ccccc1-c1n[nH]c(=S)n1-c1ccccc1	PAFAH1B2 inh 25.1
Cc1ccccc1NCC(=O)N/N=C/c1ccc[nH]1	none (no result: PAFAH1B2 inh, HTRA1 inh, PAFAH1B3 FP inh, PAFAH2 FP inh, pPAFAH FP inh)
COc1ccc(S[C@]2(C(=O)N3CCCC3)CC(=O)N(C(=O)CCc3ccccc3)[C@@H]2c2ccc(OC)cc2)cc1	none (no result: PAFAH1B2 inh, HTRA1 inh, PAFAH1B3 FP inh, PAFAH2 FP inh, pPAFAH FP inh)
COc1cc(/C=N/NC(=O)c2cc(C34CC5CC(CC(C5)C3)C4)[nH]n2)ccc1O	PAFAH1B2 inh 30.4
O=C(c1cc(F)cc(F)c1)N1CCCC(c2nc(-c3cccs3)no2)C1 (configuration not stated)	none (no result: PAFAH1B2 inh, HTRA1 inh, PAFAH1B3 FP inh, PAFAH2 FP inh, pPAFAH FP inh)
C[C@@H]1[C@H](c2ccccc2)OC(O)([C@H](Cc2ccccc2)NC(=O)OC(C)(C)C)CN1C (some centres not stated)	none (no result: PAFAH1B2 inh, HTRA1 inh, PAFAH1B3 FP inh, PAFAH2 FP inh, pPAFAH FP inh)
O=C1NC[C@H](c2ccccc2)OC(=O)[C@H](Cc2ccc(F)cc2)C/C=C\C[C@H]1CC(=O)N(CCO)Cc1ccccc1	PAFAH1B2 inh 51
COc1cccc(C(=O)Nc2cccc(NC(=O)c3ccccc3Cl)c2)c1	none
CC(=O)Oc1cccc(C2C3=C(CC(C)(C)CC3=O)Nc3ccccc3N2C(C)=O)c1 (configuration not stated)	none
O=C(COc1coc(CN2CCc3ccccc3C2)cc1=O)Nc1cccc(Cl)c1	none
CCOC(=O)N1CCC2(CC1)C(C#N)=C(N)Oc1n[nH]c(CSc3ccc(C)cc3)c12	PAFAH1B2 inh 27
O=C(CCc1ccccc1)N[C@H]1[C@H](OC(=O)c2ccc3ccccc3n2)CCC[C@@]12C(=O)N(Cc1ccccc1)c1ccccc12	none (no result: PAFAH1B2 inh, HTRA1 inh, PAFAH1B3 FP inh, PAFAH2 FP inh, pPAFAH FP inh)
N#C/C(=C\c1coc2ccc(O)cc2c1=O)C(=O)Nc1nc2ccccc2s1	pPAFAH FP inh 33
CCn1c(CSc2nnc(-c3ccncc3)n2CCOC)nc2cc(C(=O)O)ccc21	PAFAH1B2 inh 36, PAFAH1B3 FP inh 27, PAFAH2 FP inh 47, pPAFAH FP inh 30
Cc1ccc(CNC(=O)CO/N=C/c2ccc(C(C)(C)C)cc2)cc1	PAFAH1B2 inh 29
COc1ccc(Cn2nnnc2CN(Cc2cc3cc(C)ccc3[nH]c2=O)C2CCCC2)cc1	PAFAH1B2 inh 25.8
CO[C@H]([C@H](C)/C=C/N(C)C=O)[C@@H](C)C(O)CC[C@H](C)[C@H](O)[C@H](C)[C@H]1OC(=O)/C=C/C(C)=C/C[C@H](O)C[C@@H]2C=CC[C@@H](C[C@H](OC)[C@@]3(CO3)[C@@H](OC)C[C@@H](OC)[C@@H]1C)O2 (some centres not stated)	none (no result: PAFAH1B2 inh, HTRA1 inh, PAFAH1B3 FP inh, PAFAH2 FP inh, pPAFAH FP inh)
O=C1OC(c2cccs2)=N/C1=C\c1ccc(-c2cccc(Cl)c2)o1	pPAFAH FP inh 29.7
O=C(Nc1ncccc1O)c1cccc(S(=O)(=O)N2CCCc3ccccc32)c1	none
O=C(N/N=C/c1ccccc1O)c1ccncc1	none
O=C(O)c1oc2ccccc2c1CSc1ccc(Cl)cc1	PAFAH1B2 inh 29
COC(=O)[C@]12C[C@H](CC(=O)N3CCOCC3)C(=O)N(CCC3=CCCCC3)C1=C[C@H](C(C)C)O[C@@H]2C1CC1	none (no result: PAFAH1B2 inh, HTRA1 inh, PAFAH1B3 FP inh, PAFAH2 FP inh, pPAFAH FP inh)
O=C(Cn1cnc2scc(-c3ccccc3)c2c1=O)NCc1ccco1	pPAFAH FP inh 25
COc1ccc(CNCC#Cc2ccc(C(F)(F)F)cc2)c(OC)c1	none (no result: PAFAH1B2 inh, HTRA1 inh, PAFAH1B3 FP inh, PAFAH2 FP inh, pPAFAH FP inh)
O=C(Cn1cnc2ccccc2c1=O)N1CCN(C(=O)C2CCCO2)CC1 (configuration not stated)	none (no result: PAFAH1B2 inh, HTRA1 inh, PAFAH1B3 FP inh, PAFAH2 FP inh, pPAFAH FP inh)
COc1ccc(C(C[N+](=O)[O-])c2c(-c3ccccc3)cc3ccccn23)cc1OC (configuration not stated)	none
COCC1CN(CCc2ccc(F)cc2)S(=O)(=O)c2c(F)cccc2O1 (configuration not stated)	none (no result: PAFAH1B2 inh, HTRA1 inh, PAFAH1B3 FP inh, PAFAH2 FP inh, pPAFAH FP inh)
COc1cccc(C(=O)/C(C#N)=N/Nc2cccc(-c3ccnc(C)n3)c2)c1	pPAFAH FP inh 31.7
